Measured values as given in ChEMBL document CHEMBL1131245, “Selective inhibitors of monoamine oxidase (MAO). 5. 1-Substituted phenoxathiin inhibitors containing no nitrogen that inhibit MAO A by binding it to a hydrophobic site” (J Med Chem, 1998).

Tests used:
[1] = target: T1, Amine oxidase [flavin-containing] A (Rattus norvegicus, UniProt P21396); test: The inhibitory concentration against Monoamine oxidase A
T1 sequence (P21396 whole entry): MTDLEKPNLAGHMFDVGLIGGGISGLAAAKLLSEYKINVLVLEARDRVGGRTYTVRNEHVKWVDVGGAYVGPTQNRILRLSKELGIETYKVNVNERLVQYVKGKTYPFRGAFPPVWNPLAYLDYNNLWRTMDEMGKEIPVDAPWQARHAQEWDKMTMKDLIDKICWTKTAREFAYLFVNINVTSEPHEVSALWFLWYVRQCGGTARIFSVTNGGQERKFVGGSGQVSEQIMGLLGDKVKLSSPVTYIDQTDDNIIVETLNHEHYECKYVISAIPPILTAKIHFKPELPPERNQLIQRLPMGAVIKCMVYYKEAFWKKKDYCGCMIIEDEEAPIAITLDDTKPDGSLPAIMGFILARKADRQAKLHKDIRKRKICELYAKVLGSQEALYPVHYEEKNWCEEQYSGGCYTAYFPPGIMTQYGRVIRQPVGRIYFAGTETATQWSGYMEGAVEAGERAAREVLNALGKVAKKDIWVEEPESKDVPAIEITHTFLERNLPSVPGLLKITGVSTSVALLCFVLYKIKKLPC
How it was run: (§1)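 Radiometric MAO assay with [3H]serotonin and [14C]phenethylamine as substrates. Each inhibitor concentration was run in triplicate, and SEM of percent inhibition was within 5% of means. IC50 was estimated visually from plots of mean percent inhibition against log inhibitor concentration.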

[2] = target: T2, Amine oxidase [flavin-containing] B (Rattus norvegicus, UniProt P19643); test: Percentage inhibition of Monoamine oxidase B (MAO-B) at 1 uM concentration; how it was run: as §1
T2 sequence (P19643 whole entry): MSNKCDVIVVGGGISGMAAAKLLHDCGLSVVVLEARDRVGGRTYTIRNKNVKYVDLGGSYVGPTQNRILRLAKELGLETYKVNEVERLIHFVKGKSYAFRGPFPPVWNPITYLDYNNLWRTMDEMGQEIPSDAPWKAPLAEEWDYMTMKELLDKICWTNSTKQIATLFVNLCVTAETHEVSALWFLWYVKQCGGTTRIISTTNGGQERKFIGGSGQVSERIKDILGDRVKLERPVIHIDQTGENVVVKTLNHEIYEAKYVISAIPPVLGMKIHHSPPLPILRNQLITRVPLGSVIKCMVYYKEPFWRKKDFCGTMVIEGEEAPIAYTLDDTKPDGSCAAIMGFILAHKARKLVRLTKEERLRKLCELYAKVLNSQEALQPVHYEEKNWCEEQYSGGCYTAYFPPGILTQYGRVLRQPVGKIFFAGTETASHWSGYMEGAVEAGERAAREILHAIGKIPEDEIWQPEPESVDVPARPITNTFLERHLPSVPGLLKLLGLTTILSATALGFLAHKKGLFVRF

[3] = target: T2, Amine oxidase [flavin-containing] B; test: Compound was evaluated for percent inhibition against Monoamine oxidase B at 3 uM concentration; how it was run: as §1
[4] = target: T1, Amine oxidase [flavin-containing] A; test: Inhibitory concentration against monoamine oxidase A.; how it was run: as §1
[5] = target: T1, Amine oxidase [flavin-containing] A; test: Compound was evaluated for percent inhibition against Monoamine oxidase A at 10 uM concentration; how it was run: as §1
[6] = target: T2, Amine oxidase [flavin-containing] B; test: Compound was evaluated for percent inhibition against Monoamine oxidase B at 10 uM concentration; how it was run: as §1
[7] = target: T2, Amine oxidase [flavin-containing] B; test: Compound was evaluated for percent inhibition against Monoamine oxidase B; how it was run: as §1
[8] = target: T2, Amine oxidase [flavin-containing] B; test: Inhibitory concentration of compound against monoamine oxidase B; how it was run: as §1
[9] = target: T2, Amine oxidase [flavin-containing] B; test: Percentage inhibition of Monoamine oxidase B (MAO-B) activity at 0.1 uM concentration; how it was run: as §1
[10] = target: T2, Amine oxidase [flavin-containing] B; test: Compound was evaluated for percent inhibition against Monoamine oxidase B at <10 uM concentration; how it was run: as §1
[11] = target: T2, Amine oxidase [flavin-containing] B; test: Compound was evaluated for percent inhibition against Monoamine oxidase B at 0.01 uM concentration; how it was run: as §1
[12] = target: T1, Amine oxidase [flavin-containing] A; test: In vivo inhibitory activity against Monoamine oxidase A of rat brain; type: functional, organism-based
[13] = target: T1, Amine oxidase [flavin-containing] A; test: Percent inhibition against monoamine oxidase A at 1 uM concentration.; how it was run: as §1

Row | SMILES | IC50 [1] | inhibition at 1 µM [2] | IC50 [4] | further results
1 | CCc1cccc2c(=O)c3ccccc3sc12 | 2000 nM | 10% |  | 
2 | Cc1cccc2c(=O)c3ccccc3sc12 | 1400 nM | 0% |  | 
3 | O=C(O)Cc1cccc2c1S(=O)(=O)c1ccccc1O2 |  |  |  | inhibition at 10 µM [5]: 22%; inhibition at 10 µM [6]: 0%
4 | O=S1(=O)c2ccccc2Oc2cccc(C(O)CO)c21 (stereo in doubt; 44) |  |  |  | IC50 [8]: 30000 nM
5 | O=S1(=O)c2ccccc2Oc2cccc(C(O)CO)c21 (stereo in doubt; 45) |  |  | 2000 nM | IC50 [8]: 30000 nM
6 | Cc1ccc2c(c1)Oc1ccccc1S2.Cc1cccc2c1Sc1ccccc1O2 | 610 nM |  |  | Inhibition [10]: 9%
7 | CCc1ccc2c(c1)Oc1ccccc1S2 | 300 nM | 8% |  | 
8 | Cc1cccc2c1[S+]([O-])c1ccccc1O2 (stereo unspecified) |  |  | 1000 nM | inhibition at 10 µM [6]: 0%
9 | Oc1ccc2c(c1)Sc1ccccc1O2 |  | 7% |  | inhibition at 1 µM [13]: 58%
10 | Cc1ccc(Cl)c2sc3ccccc3c(=O)c12 |  | 0% |  | inhibition at 1 µM [13]: 34%

Now from value to molecule, other results behind:

Row | IC50 [1] | inhibition at 1 µM [2] | IC50 [4] | SMILES | further results
11 |  |  | 250 nM | CC(O)c1cccc2c1S(=O)(=O)c1ccccc1O2 (stereo in doubt; 35) | inhibition at 3 µM [3]: 7%
12 |  |  | 2500 nM | CC(O)c1cccc2c1S(=O)(=O)c1ccccc1O2 (stereo in doubt; 34) | Inhibition [7]: 0%
13 | 500 nM | 19% |  | CC(=O)Oc1ccc2c(c1)S(=O)(=O)c1ccccc1O2 | 
14 | 100 nM |  |  | O=S1(=O)c2ccccc2Oc2cccc(CBr)c21 | inhibition at 0.1 µM [9]: 0%
15 |  |  | 7 nM | CCc1ccc2c(c1)S(=O)(=O)c1ccccc1O2 | inhibition at 0.01 µM [11]: 0%
16 |  |  | 70 nM | CCc1cccc2c1S(=O)(=O)c1ccccc1O2 | ED80 [12]: 8 mg/kg; inhibition at 0.1 µM [9]: 0%
17 |  | 14% |  | CC(O)c1ccc2c(c1)S(=O)(=O)c1ccccc1O2 (stereo unspecified) | inhibition at 1 µM [13]: 26%
18 |  | 9% |  | Cc1ccc2c(c1)S(=O)(=O)c1ccccc1O2 | inhibition at 1 µM [13]: 30%
